The source made the active and inactive calls. The calls are words filed in the database; no cut-off is given here.
Experiments:
[1] = Selectivity index, ratio of CC50 for human HepG2 cells to EC50 for Plasmodium falciparum; assay type: toxicity, cell-based; settings: read-out: Ratio CC50/EC50
In short: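 Ratio of HepG2 CC50 (resazurin assay) to the highest EC50 among P. falciparum K1, HB3 and W2. Parasite EC50 values are means of two independent experiments, each run in duplicate.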

Plasmodium falciparum [2] = assay: Antimalarial activity against Plasmodium falciparum K1 by automated image mining based cytological profiling assay; assay type: functional, organism-based
In short: (§1)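 Parasite cultures in 384-well format, read by automated imaging. Infected erythrocytes detected by DAPI nuclear staining against WGA-AlexaFluor 488 host-cell stain, and viability by Mitotracker Red CMXRos. Total culture parasitaemia quantified. EC50 given as mean±SD of two independent experiments, each in duplicate.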

Plasmodium falciparum [3] = assay: Antimalarial activity against tightly synchronized Plasmodium falciparum K1 assessed as parasite stage accumulation index at trophozoites stages at 10 uM treated at 6 to 30 hrs post-invasion by automated image mining based cytological profiling assay; assay type: functional, organism-based
Plasmodium falciparum [4] = assay: Antimalarial activity against Plasmodium falciparum HB3 by automated image mining based cytological profiling assay; assay type: functional; in short: as §1
[5] = Tmax in Sprague-Dawley rat at 1 mg/kg, ip; assay type: ADME, organism-based; design: dose 1 mg/kg, route intraperitoneal; settings: in vivo
Plasmodium chabaudi [6] = assay: Antimalarial activity against Plasmodium chabaudi infected in BALB/c mouse assessed as reduction in accumulation of ring-stage parasites level at 3 to 30 mg/kg, ip treated on day 1 to day 3 post-infection measured on day 4 post-infection by Giemsa staining based light microscopy; assay type: functional, organism-based
In short: (§2)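 Groups of five BALB/c mice infected i.p. with 2 × 10^7 P. chabaudi-parasitized erythrocytes. Day 1 pre-treatment parasitaemia read from tail-blood thin smears, then i.p. dosing at 0.03, 0.3, 3, 10 or 30 mg/kg, repeated for two more days. Day 4 parasitaemia scored by light microscopy of Giemsa-stained thin smears; dose-response evaluated by probit analysis.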

[7] = Cmax in Sprague-Dawley rat at 1 mg/kg, ip; assay type: ADME, organism-based; design: dose 1 mg/kg, route intraperitoneal; settings: in vivo
[8] = Cmax in Sprague-Dawley rat at 5 mg/kg, ip; assay type: ADME, organism-based; design: dose 5 mg/kg, route intraperitoneal; settings: in vivo
Plasmodium falciparum [9] = assay: Antimalarial activity against tightly synchronized Plasmodium falciparum K1 assessed as parasite stage accumulation index at schizonts stages at 10 uM treated at 6 to 30 hrs post-invasion by automated image mining based cytological profiling assay; assay type: functional, organism-based
[10] = AUC in Sprague-Dawley rat at 5 mg/kg, ip; assay type: ADME, organism-based; design: dose 5 mg/kg, route intraperitoneal; settings: plasma
[11] = AUC in Sprague-Dawley rat at 1 mg/kg, ip; assay type: ADME, organism-based; design: dose 1 mg/kg, route intraperitoneal; settings: plasma
Plasmodium chabaudi [12] = assay: Antimalarial activity against Plasmodium chabaudi infected in BALB/c mouse assessed as reduction in parasitaemia level treated intraperitoneally on day 1 to day 3 post-infection measured on day 4 post-infection by Giemsa staining based light microscopy; assay type: functional; settings: for ED50: ip; in short: as §2
[13] = Tmax in Sprague-Dawley rat at 5 mg/kg, ip; assay type: ADME, organism-based; design: dose 5 mg/kg, route intraperitoneal; settings: in vivo
[14] = Half life in Sprague-Dawley rat at 5 mg/kg, ip; assay type: ADME, organism-based; design: dose 5 mg/kg, route intraperitoneal; settings: in vivo
[15] = Stability in mouse liver microsomes assessed as remaining compound level at 1 uM incubated for 5 mins in presence of NADPH measured after 30 mins by LC/MS/MS method; assay type: ADME; settings: read-out: Stability
In short: (§3)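 Percent parent compound remaining after 30 min incubation with liver microsomes; n = 3.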

Plasmodium falciparum [16] = assay: Antimalarial activity against tightly synchronized Plasmodium falciparum K1 assessed as parasite stage accumulation index at early ring stages at 10 uM treated at 6 to 30 hrs post-invasion by automated image mining based cytological profiling assay; assay type: functional, organism-based
[17] = Half life in Sprague-Dawley rat at 1 mg/kg, ip; assay type: ADME, organism-based; design: dose 1 mg/kg, route intraperitoneal; settings: in vivo
Plasmodium falciparum [18] = assay: Antimalarial activity against tightly synchronized Plasmodium falciparum K1 assessed as parasite stage accumulation index at late ring stages at 10 uM treated at 6 to 30 hrs post-invasion by automated image mining based cytological profiling assay; assay type: functional, organism-based
Plasmodium chabaudi [19] = assay: Antimalarial activity against Plasmodium chabaudi infected in BALB/c mouse assessed as reduction in blood parasitaemia level at 3 to 30 mg/kg, ip treated on day 1 to day 3 post-infection measured on day 4 post-infection by Giemsa staining based light microscopy; assay type: functional, organism-based; in short: as §2
Plasmodium falciparum [20] = assay: Antimalarial activity against Plasmodium falciparum W2 by automated image mining based cytological profiling assay; assay type: functional, organism-based; in short: as §1
[21] = Stability in human liver microsomes assessed as remaining compound level at 1 uM incubated for 5 mins in presence of NADPH measured after 30 mins by LC/MS/MS method; assay type: ADME; settings: read-out: Stability; in short: as §3

Row | Structure (SMILES) | selectivity ratio [1] | EC50 (Plasmodium falciparum [2]) [nM] | Activity (Plasmodium falciparum [3]) | EC50 (Plasmodium falciparum [4]) [nM] | Tmax [5] [h] | inhibition (Plasmodium chabaudi [6]) | Cmax [7] [ng/mL] | Cmax [8] [ng/mL] | Activity (Plasmodium falciparum [9]) | AUC [10] [ng·h/mL] | AUC [11] [ng·h/mL] | inhibition (Plasmodium chabaudi [12]) | ED50 (Plasmodium chabaudi [12]) [mg/kg] | Tmax [13] [h] | half-life [14] [h] | remaining at 0.5 h, 1 µM [15] [%] | Activity (Plasmodium falciparum [16]) | half-life [17] [h] | Activity (Plasmodium falciparum [18]) | inhibition (Plasmodium chabaudi [19]) | other results
1 | COc1ccc(CO[C@@H]([C@H](COC(c2ccccc2)(c2ccccc2)c2ccccc2)N=[N+]=[N-])[C@H](OCc2ccc(OC)cc2)c2cnc(N(C)C)nc2)cc1 | > 1000 | 92 | Active | 80 | 3.4 | Active | 1030 | 3070 | Active | 26600 | 8200 | Dose dependent effect | 0.12 | 4 | 5.78 | 81.6 | Active | 6.36 | Active | Active | EC50 (Plasmodium falciparum [20]): 80 nM; remaining at 30 min, 1 µM [21]: 89%
2 | COc1ccc(CO[C@H]([C@H](OCc2ccc(OC)cc2)c2cnc(N(C)C)nc2)[C@@H](COC(c2ccccc2)(c2ccccc2)c2ccccc2)OS(C)(=O)=O)cc1 | > 680 | 116 | Active | 104 | 1 | Active | 1800 | 12900 | Active | 41300 | 9790 | Dose dependent effect | 0.32 | 1 | 10.6 | 88.6 | Active | 10.3 | Active | Active | EC50 (Plasmodium falciparum [20]): 104 nM; remaining at 30 min, 1 µM [21]: 88.1%
